Source: publication PMC8880306 (Journal of medicinal chemistry, 2021)
Residue numbers refer to the chain shown, from its start.

Assays:
AR protein [1] = target: T1, AR protein (Homo sapiens, UniProt P10275); experiment: Western blotting of AR protein in VCaP cells; assay type: cell-based; conditions: for time within which AR protein level is effectively reduced / treatment time for near-complete AR depletion: VCaP cell line
T1 sequence (P10275 1-920): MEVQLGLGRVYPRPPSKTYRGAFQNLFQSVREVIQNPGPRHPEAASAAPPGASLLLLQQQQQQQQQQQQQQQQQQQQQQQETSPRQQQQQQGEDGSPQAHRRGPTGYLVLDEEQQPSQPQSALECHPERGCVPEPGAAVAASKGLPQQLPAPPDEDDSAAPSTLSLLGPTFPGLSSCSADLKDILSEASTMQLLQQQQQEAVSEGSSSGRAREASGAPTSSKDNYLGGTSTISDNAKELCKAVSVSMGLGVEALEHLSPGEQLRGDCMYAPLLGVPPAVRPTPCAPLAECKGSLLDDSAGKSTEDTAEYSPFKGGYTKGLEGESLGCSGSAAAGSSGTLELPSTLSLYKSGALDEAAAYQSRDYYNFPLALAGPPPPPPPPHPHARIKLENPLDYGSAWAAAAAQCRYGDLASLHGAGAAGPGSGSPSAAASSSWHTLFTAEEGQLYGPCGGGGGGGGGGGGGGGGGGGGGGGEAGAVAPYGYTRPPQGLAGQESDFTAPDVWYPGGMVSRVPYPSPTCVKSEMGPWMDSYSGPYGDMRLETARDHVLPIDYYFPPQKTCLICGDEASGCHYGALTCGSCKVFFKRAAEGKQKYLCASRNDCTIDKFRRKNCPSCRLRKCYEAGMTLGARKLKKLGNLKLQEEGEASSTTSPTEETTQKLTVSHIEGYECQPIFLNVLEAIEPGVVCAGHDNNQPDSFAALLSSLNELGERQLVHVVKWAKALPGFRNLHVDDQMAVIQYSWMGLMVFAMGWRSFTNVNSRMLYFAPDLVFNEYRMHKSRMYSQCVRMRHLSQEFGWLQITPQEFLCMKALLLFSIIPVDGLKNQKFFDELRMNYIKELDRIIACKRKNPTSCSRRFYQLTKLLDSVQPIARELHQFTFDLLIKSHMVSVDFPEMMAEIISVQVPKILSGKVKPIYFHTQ

[2] = target: T2, AR protein (AR T878A mutation) (Homo sapiens, UniProt P10275, T878A); experiment: Western blotting of AR protein in LNCaP cells; assay type: cell-based; conditions: LNCaP cell line
T2 sequence (P10275 1-920 T878A): T1 sequence (P10275 1-920) with T878A

[3] = Drug concentrations in plasma and VCaP tumor tissue in SCID mice; assay type: in vivo; conditions: VCaP tumor tissue, single 20 mg/kg PO, 6 h
Summary of the method: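 Male CB17 SCID mice carried subcutaneous VCaP xenografts (5 × 10^6 cells in 5 mg/mL Matrigel). At approximately 200 mm3 tumour volume, mice received single 20 mg/kg oral gavage in 100% PEG200. Plasma and tumour were taken at 6 and 24 h, three mice per time point. Tumours were frozen, ground in liquid nitrogen, homogenised in water:acetonitrile 4:1 at 4 °C, acetonitrile-precipitated, then assayed by validated LC-MS/MS.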

AR protein [4] = target: T1, AR protein; experiment: Pharmacodynamics: Western blot of AR protein in VCaP xenograft tumors; assay type: in vivo, mice
Oral exposure = assay type: in vivo, mice; conditions: male, SCID, mouse, plasma, 10 mg/kg
Summary of the method: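 Non-tumour-bearing male SCID mice were given single oral gavage at 10 mg/kg in 100% PEG200. Three mice per time point were sacrificed at 1, 3 and 6 h. 300 μL blood was taken per animal and centrifuged at 15000 rpm for 10 min. Plasma was stored at −80 °C and quantified by validated LC-MS/MS. Values are mean ± SD.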

VCaP xenograft tumor = experiment: Antitumor activity in the VCaP xenograft tumor model; assay type: in vivo; conditions: all dose levels, daily oral, entire 21 day experiment, SCID mice
[5] = Oral bioavailability of ARD-61 in mice; assay type: in vivo; conditions: mice (data not shown)
[6] = single oral administration 20 mg/kg, 6 h
[7] = single oral administration 20 mg/kg, 24 h

time within which AR protein level is effectively reduced (AR protein [1]) [h] | treatment time for near-complete AR depletion (AR protein [1]) [h] | time within which AR protein level is effectively reduced [2] [h] | treatment time for near-complete AR depletion [2] [h] | reduction of AR protein level in VCaP tumor tissue (AR protein [4]; [6]) | SMILES | reduction of AR protein level in VCaP tumor tissue (AR protein [4]; [7]) | other results
≤ 3 | 6 | ≤ 3 | 6 | only modestly | CC1(C)[C@H](NC(=O)c2ccc(N3CCN(C4CCN(c5ccc6c(c5)C(=O)N(C5CCC(=O)NC5=O)C6=O)CC4)CC3)cc2)C(C)(C)[C@H]1Oc1ccc(C#N)c(Cl)c1 (stereo partly drawn) [Compound 27, N-((1R,3R)-3-(3-Chloro-4-cyanophenoxy)-2,2,4,4-tetramethylcyclobutyl)-4-(4-(1-(2-(2,6-dioxopiperidin-3-yl)-1,3-dioxoisoindolin-5-yl)piperidin-4-yl)piperazin-1-yl)benzamide] | only modestly | tumor concentration (mean ± SD) [3]: 0.3148 ± 0.0937 µg/kg
 |  |  |  |  | CC1(C)[C@H](NC(=O)c2ccc(N3CCN(CCNc4ccc5c(c4)C(=O)N(C4CCC(=O)NC4=O)C5=O)CC3)cc2)C(C)(C)[C@H]1Oc1ccc(C#N)c(Cl)c1 (stereo partly drawn) [Compound 16, N-((1R,3R)-3-(3-Chloro-4-cyanophenoxy)-2,2,4,4-tetramethylcyclobutyl)-4-(4-(2-((2-(2,6-dioxopiperidin-3-yl)-1,3-dioxoisoindolin-5-yl)amino)ethyl)piperazin-1-yl)benzamide] |  | concentration at 1 h (Oral exposure): 1600 nM; concentration at 3 h (Oral exposure): 1200 nM; concentration at 6 h (Oral exposure): 800 nM
≤ 3 | 6 | ≤ 3 | 6 | modest effect | CC1(C)[C@H](NC(=O)c2ccc(N3CCN(CC4CCN(c5ccc6c(c5)C(=O)N(C5CCC(=O)NC5=O)C6=O)CC4)CC3)cc2)C(C)(C)[C@H]1Oc1ccc(C#N)c(Cl)c1 (stereo partly drawn) [Compound 28, N-((1R,3R)-3-(3-Chloro-4-cyanophenoxy)-2,2,4,4-tetramethylcyclobutyl)-4-(4-((1-(2-(2,6-dioxopiperidin-3-yl)-1,3-dioxoisoindolin-5-yl)piperidin-4-yl)methyl)piperazin-1-yl)benzamide] | effective in reducing the levels of AR protein | reduction of AR protein level in VCaP tumor tissue (AR protein [4]; daily oral 10 mg/kg for 3 days, 3 and 6 h after last dose): effectively reduces the levels of AR protein; reduction of AR protein level in VCaP tumor tissue (AR protein [4]; daily oral 10 mg/kg for 3 days, 24 h after last dose): only a modest effect; maximum weight loss (VCaP xenograft tumor): no more than 5%
≤ 3 |  | ≤ 3 |  |  | CC1(C)[C@H](NC(=O)c2ccc(N3CCC(N4CCN(c5ccc6c(c5)C(=O)N(C5CCC(=O)NC5=O)C6=O)CC4)CC3)cc2)C(C)(C)[C@H]1Oc1ccc(C#N)c(Cl)c1 (stereo partly drawn) [Compound 33, N-((1R,3R)-3-(3-Chloro-4-cyanophenoxy)-2,2,4,4-tetramethylcyclobutyl)-4-(4-(4-(2-(2,6-dioxopiperidin-3-yl)-1,3-dioxoisoindolin-5-yl)piperazin-1-yl)piperidin-1-yl)benzamide] |  | 
 |  |  |  |  | CNC(=O)c1ccc(N2C(=S)N(c3ccc(C#N)c(C(F)(F)F)c3)C(=O)C2(C)C)cc1F [enzalutamide, reference compound] |  | maximum weight loss (VCaP xenograft tumor): no more than 5%
≤ 3 | 6 | ≤ 3 | 6 | modest effect | CC1(C)[C@H](NC(=O)c2ccc(N3CCN(CC4CN(c5ccc6c(c5)C(=O)N(C5CCC(=O)NC5=O)C6=O)C4)CC3)cc2)C(C)(C)[C@H]1Oc1ccc(C#N)c(Cl)c1 (stereo partly drawn) [Compound 26, N-((1R,3R)-3-(3-Chloro-4-cyanophenoxy)-2,2,4,4-tetramethylcyclobutyl)-4-(4-((1-(2-(2,6-dioxopiperidin-3-yl)-1,3-dioxoisoindolin-5-yl)azetidin-3-yl)methyl)piperazin-1-yl)benzamide] | effective in reducing the levels of AR protein | 
 |  |  |  |  | CC1(C)[C@@H](NC(=O)c2ccc(N3CCN(CC4CCN(c5ccc6c(c5)C(=O)N(C5CCC(=O)NC5=O)C6=O)CC4)CC3)cc2)C[C@@H]1Oc1ccc(C#N)c(Cl)c1 (stereo partly drawn) [Compound 43, N-((1S,3S)-3-(3-Chloro-4-cyanophenoxy)-2,2-dimethylcyclobutyl)-4-(4-((1-(2-(2,6-dioxopiperidin-3-yi)-1,3-dioxoisoindolin-5-yl)-piperidin-4-yl)methyl)piperazin-1-yl)benzamide] |  | times less potent than compound 28 (AR protein [1]; VCaP, AR degradation): approximately 100
 |  |  |  |  | Cc1cc([C@H](C(=O)N2C[C@H](O)C[C@H]2C(=O)N[C@@H](CC(=O)N2CCC(N3CCC(C#Cc4ccc(C(=O)NC5C(C)(C)C(Oc6ccc(C#N)c(Cl)c6)C5(C)C)cc4)CC3)CC2)c2ccc(-c3scnc3C)cc2)C(C)C)on1 (stereo partly shown) [ARD-61] |  | oral bioavailability [5]: no oral bioavailability
≤ 3 | 6 | ≤ 3 | 6 |  | CC1(C)[C@H](NC(=O)c2ccc(N3CCC(CN4CCN(c5ccc6c(c5)C(=O)N(C5CCC(=O)NC5=O)C6=O)CC4)CC3)cc2)C(C)(C)[C@H]1Oc1ccc(C#N)c(Cl)c1 (stereo partly drawn) [Compound 34, N-((1R,3R)-3-(3-Chloro-4-cyanophenoxy)-2,2,4,4-tetramethylcyclobutyl)-4-(4-((4-(2-(2,6-dioxopiperidin-3-yl)-1,3-dioxoisoindolin-5-yl)piperazin-1-yl)methyl)piperidin-1-yl)benzamide] |  | 
